Measured values published in ChEMBL document CHEMBL1949532, “Novel dendrimeric lipopeptides with antifungal activity” (Bioorg Med Chem Lett, 2012).
Values after ≈ are worked out from the molar mass of the structure shown. Starred links: 1 amine or outer side, 2 acyl side, 3 side chain; linkers in the order of their positions; H or OH if unused. Residues, ends and D or L forms follow the SMILES beside them. Groups on a side chain read outwards from the residue. *: point of attachment. εLys = N[C@@H](CCCCN[*:1])C(=O)[*:2]; ClZ = O=C(OCc1ccccc1Cl)*

Experiments:
Staphylococcus aureus [1] = assay: Antibacterial activity against Staphylococcus aureus ATCC 25923 after 18 to 24 hrs by serial broth microdilution susceptibility test; type: functional
Summary of the method: (§1)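 MIC determined by serial microdilution in microplates. Candida inocula were prepared in L-glutamine-deficient RPMI-1640 medium.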

Pseudomonas aeruginosa = assay: Antibacterial activity against Pseudomonas aeruginosa ATCC 27853 after 18 to 24 hrs by serial broth microdilution susceptibility test; type: functional; summary of the method: as §1
Escherichia coli [2] = assay: Antibacterial activity against Escherichia coli ATCC 25922 after 18 to 24 hrs by serial broth microdilution susceptibility test; type: functional; summary of the method: as §1
Staphylococcus aureus [3] = assay: Antibacterial activity against Staphylococcus aureus ATCC 43300 after 18 to 24 hrs by serial broth microdilution susceptibility test; type: functional; summary of the method: as §1
[4] = test system: Klebsiella pneumoniae subsp. pneumoniae; assay: Antibacterial activity against Klebsiella pneumoniae subsp. pneumoniae ATCC 13882 after 18 to 24 hrs by serial broth microdilution susceptibility test; type: functional; summary of the method: as §1
[5] = test system: Bordetella bronchiseptica; assay: Antibacterial activity against Bordetella bronchiseptica ATCC 4617 after 18 to 24 hrs by serial broth microdilution susceptibility test; type: functional; summary of the method: as §1
Acinetobacter baumannii = assay: Antibacterial activity against Acinetobacter baumannii ATCC 19606 after 18 to 24 hrs by serial broth microdilution susceptibility test; type: functional; details: ATCC 19606 = CIP 70.34 = JCM 6841; summary of the method: as §1
Escherichia coli [6] = assay: Antibacterial activity against Escherichia coli ATCC BAA-198 after 18 to 24 hrs by serial broth microdilution susceptibility test; type: functional; summary of the method: as §1
Candida albicans [7] = assay: Antifungal activity against Candida albicans ATCC 90028 after 24 to 48 hrs by serial broth microdilution susceptibility test; type: functional; summary of the method: as §1
Candida parapsilosis = assay: Antifungal activity against Candida parapsilosis ATCC 22019 after 24 to 48 hrs by serial broth microdilution susceptibility test; type: functional; details: Lodderomyces parapsilosis; summary of the method: as §1
Pichia kudriavzevii = assay: Antifungal activity against Candida krusei ATCC 6258 after 24 to 48 hrs by serial broth microdilution susceptibility test; type: functional; summary of the method: as §1
[8] = Toxicity in human erythrocytes assessed as hemolysis at 300 uM after 30 mins by spectrophotometry; type: cell-based, Erythrocyte; details: read-out: Activity
Summary of the method: (§2)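 Human erythrocytes suspended in PBS were exposed to lipopeptides at 0.001–0.4 mmol/l and hemolysis was measured.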

[9] = Inhibition of beta (1,3) glucan synthase in Candida albicans cell membrane using UDP-Glc as substrate assessed as aniline blue-glucan complex formation by microtiter-based fluorescence method
Summary of the method: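 β(1,3)-glucan synthase in the membrane fraction of C. albicans was assayed by a microtiter-based fluorescence method across a concentration range. Values are means of three independent experiments (SD); IC50 was determined.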

Candida albicans [10] = assay: Antifungal activity against Candida albicans ATCC 10231 assessed as increase in intracellular potassium release after 30 mins; type: functional, organism-based
Summary of the method: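 Efflux of K+ from C. albicans cells was monitored continuously with a potassium-selective electrode. Release was expressed relative to a positive control, and EK50 was taken as the concentration releasing 50% of intracellular potassium.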

[11] = Toxicity in human erythrocytes assessed as hemolysis at 100 uM after 30 mins by spectrophotometry; type: cell-based, Erythrocyte; details: read-out: Activity; summary of the method: as §2

Molecule | MIC (Staphylococcus aureus [1]) [µM] | MIC (Pseudomonas aeruginosa) [µM] | MIC (Escherichia coli [2]) [µM] | MIC (Staphylococcus aureus [3]) [µM] | MIC [4] [µM] | MIC [5] [µM] | MIC (Acinetobacter baumannii) [µM] | MIC (Escherichia coli [6]) [µM] | MIC (Candida albicans [7]) [µM] | MIC (Candida parapsilosis) [µM] | MIC (Pichia kudriavzevii) [µM] | hemolysis at 0.5 h, 300 µM [8] [%] | IC50 [9] [µM] | EC50 (Candida albicans [10]) [µM] | hemolysis at 0.5 h, 100 µM [11] [%]
CCCCCCCCNC(=O)[C@H](Cc1ccccc1)NC(=O)[C@H](CCCCNC(=O)[C@@H](N)CCCCN)NC(=O)[C@@H](N)CCCCN | 128 (≈ 84.6 µg/mL) | > 256 | > 256 | 128 (≈ 84.6 µg/mL) | > 256 | 32 (≈ 21.2 µg/mL) | > 256 | > 256 | 256 (≈ 169 µg/mL) | 64 (≈ 42.3 µg/mL) | 128 (≈ 84.6 µg/mL) | 10 | – | – | –
O=C/C=C/c1ccccc1 [CINNAMALDEHYDE] | – | – | – | – | – | – | – | – | – | – | – | – | 1150 | – | –
NYSTATIN | – | – | – | – | – | – | – | – | – | – | – | – | – | 2.4 | –
OC(Cn1cncn1)(Cn1cncn1)c1ccc(F)cc1F [FLUCONAZOLE] | – | – | – | – | – | – | – | – | 13 (≈ 3.98 µg/mL) | – | – | – | – | – | –
CCCCCCCCNC(=O)[C@H](Cc1ccccc1)NC(=O)[C@H](CCCCNC(=O)[C@H](CCCCN)NC(=O)OCc1ccccc1Cl)NC(=O)[C@H](CCCCN)NC(=O)OCc1ccccc1Cl | 16 (≈ 16 µg/mL) | 32 (≈ 31.9 µg/mL) | 32 (≈ 31.9 µg/mL) | 16 (≈ 16 µg/mL) | 128 (≈ 128 µg/mL) | 8 (≈ 7.98 µg/mL) | > 256 | 32 (≈ 31.9 µg/mL) | 32 (≈ 31.9 µg/mL) | 16 (≈ 16 µg/mL) | 16 (≈ 16 µg/mL) | – | – | – | 10
NC(=O)[C@H](Cc1ccccc1)NC(=O)[C@H](CCCCNC(=O)[C@@H](N)CCCCNC(=O)OCc1ccccc1Cl)NC(=O)[C@@H](N)CCCCNC(=O)OCc1ccccc1Cl (H-Lys(ClZ)-Lys([εLys-ClZ])-Phe-NH2) | 33 (≈ 29.2 µg/mL) | 67 (≈ 59.4 µg/mL) | 33 (≈ 29.2 µg/mL) | 17 (≈ 15.1 µg/mL) | 34 (≈ 30.1 µg/mL) | 8 (≈ 7.09 µg/mL) | 67 (≈ 59.4 µg/mL) | 16 (≈ 14.2 µg/mL) | 33 (≈ 29.2 µg/mL) | 33 (≈ 29.2 µg/mL) | 33 (≈ 29.2 µg/mL) | – | – | – | –
CC1(C)S[C@@H]2[C@H](NC(=O)Cc3ccccc3)C(=O)N2[C@H]1C(=O)O [PENICILLIN G] | 6.6 (≈ 2.21 µg/mL) | – | – | – | – | – | – | – | – | – | – | – | – | – | –
